{"source": "paper PMC2843818", "about": "(Bioorganic & medicinal chemistry letters, 2010)", "key": {"human S1P3": {"molecular_target": "human S1P3 (Homo sapiens, UniProt Q99500)", "sequence (Q99500 whole entry)": "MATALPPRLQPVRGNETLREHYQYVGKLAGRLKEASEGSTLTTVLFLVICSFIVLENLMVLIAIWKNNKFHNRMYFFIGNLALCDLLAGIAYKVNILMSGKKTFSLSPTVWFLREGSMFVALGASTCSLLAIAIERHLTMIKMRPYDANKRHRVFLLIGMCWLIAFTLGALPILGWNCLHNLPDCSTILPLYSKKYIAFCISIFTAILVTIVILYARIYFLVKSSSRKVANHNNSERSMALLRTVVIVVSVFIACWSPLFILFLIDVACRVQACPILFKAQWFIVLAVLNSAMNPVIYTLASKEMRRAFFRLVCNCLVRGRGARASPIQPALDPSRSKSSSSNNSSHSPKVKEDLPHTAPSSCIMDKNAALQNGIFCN", "test": "Calcium mobilization Gi assay, S1P3", "format": "cell-based", "conditions": "for EC50 S1P3: calcium mobilization Gi assay, whole cell"}, "hS1P1 [1]": {"molecular_target": "T1, hS1P1 (Homo sapiens, UniProt P21453)", "T1 sequence (P21453 whole entry)": "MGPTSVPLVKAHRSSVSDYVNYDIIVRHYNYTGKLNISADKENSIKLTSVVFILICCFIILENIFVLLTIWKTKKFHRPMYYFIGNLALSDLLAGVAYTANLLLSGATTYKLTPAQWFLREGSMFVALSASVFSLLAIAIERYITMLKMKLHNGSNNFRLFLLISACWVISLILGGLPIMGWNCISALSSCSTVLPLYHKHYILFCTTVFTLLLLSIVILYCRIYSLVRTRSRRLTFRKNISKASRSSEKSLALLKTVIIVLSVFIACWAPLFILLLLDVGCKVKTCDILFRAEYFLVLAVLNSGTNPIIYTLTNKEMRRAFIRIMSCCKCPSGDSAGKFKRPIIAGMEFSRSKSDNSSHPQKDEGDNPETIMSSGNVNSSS", "test": "Calcium mobilization Gi assay, S1P1", "format": "cell-based", "conditions": "for EC50 S1P1: calcium mobilization Gi assay, whole cell"}, "hS1P1 [2]": {"molecular_target": "T1, hS1P1", "test": "Calcium mobilization Gq assay, S1P1", "format": "cell-based", "conditions": "for EC50 S1P1: calcium mobilization Gq assay, whole cell"}, "lymphopenia": {"system": "lymphopenia", "test": "Mouse lymphopenia", "format": "in vivo", "conditions": "for duration of sustained lymphopenia: mouse PK/PD study", "method_in_brief": "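Mouse PK/PD study with single doses of test compound at 1 or 2 mg/kg. Lymphopenia was followed over time to find how long it lasted. Pharmacokinetics were measured in parallel: oral bioavailability, half-life, clearance, volume, and percent in vivo phosphorylation.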"}}, "data": [{"smiles": "CCCCCCCCc1ccc2c(c1)CC[C@@H](C(N)(CO)COP(=O)(O)O)C2", "note": "(single isomer, unassigned) [(2’R)-3-P isomer 1]", "values": [{"measurement": "fold less potent at S1P3 than (S)-FTY720-P", "setting": "human S1P3; Gi assay", "result": 2, "unit": "fold"}, {"measurement": "fold less potent at S1P1 than (S)-FTY720-P", "setting": "hS1P1 [1]; Gi assay", "result": 6, "unit": "fold"}]}, {"smiles": "CCCCCCCCc1ccc2c(c1)CC[C@@H](C(N)(CO)COP(=O)(O)O)C2", "note": "(single isomer, unassigned) [(2’R)-3-P isomer 2]", "values": [{"measurement": "EC50 S1P3", "setting": "human S1P3", "result": "not active"}]}, {"smiles": "CCCCCCCCc1ccc2c(c1)CC[C@@H]([C@@](C)(N)COP(=O)(O)O)C2", "note": "[(2R, 2’R)-6]", "values": [{"measurement": "EC50 S1P1", "setting": "hS1P1 [2]", "result": "very active"}]}, {"smiles": "CCCCCCCCc1ccc2c(c1)CC[C@H]([C@@](C)(N)CO)C2", "note": "[(2R, 2’S)-5, (−)-(R)-2-amino-2-((S)-6-octyl-1,2,3,4-tetrahydronaphthalen-2-yl) propan-1-ol]", "values": [{"measurement": "duration of sustained lymphopenia", "setting": "lymphopenia; 1 mg/kg dose", "result": "one-week"}]}, {"smiles": "CCCCCCCCc1ccc2c(c1)CC[C@H]([C@@](C)(N)COP(=O)(O)O)C2", "note": "[(2R, 2’S)-6]", "values": [{"measurement": "selectivity of S1P1 over S1P3", "setting": "hS1P1 [2]; Gq assay, compared to FTY720", "result": "moderate selectivity"}, {"measurement": "EC50 S1P1", "setting": "hS1P1 [2]", "result": "very active"}]}, {"smiles": "CCCCCCCCc1ccc2c(c1)CC[C@@H]([C@](C)(N)CO)C2", "note": "[(2S, 2’R)-5]", "values": [{"measurement": "ED50", "setting": "lymphopenia; Mus musculus, read-out: Mouse Lymphopenia ED50", "result": "> 5", "unit": "mg/kg"}, {"measurement": "Mouse Lymphopenia ED50", "setting": "lymphopenia", "result": "not active"}]}, {"smiles": "CCCCCCCCc1ccc2c(c1)CC[C@@H]([C@](C)(N)COP(=O)(O)O)C2", "note": "[(2S, 2’R)-6]", "values": [{"measurement": "EC50 S1P3", "setting": "human S1P3", "result": "no activity"}, {"measurement": "S1P1/S1P3 selectivity", "setting": "hS1P1 [1]; Gi assay", "result": "great S1P1/S1P3 selectivity"}, {"measurement": "EC50 S1P1", "setting": "hS1P1 [1]", "result": "significantly less active"}]}, {"smiles": "CCCCCCCCc1ccc2c(c1)CC[C@H]([C@](C)(N)CO)C2", "note": "[(2S, 2’S)-5]", "values": [{"measurement": "Mouse Lymphopenia ED50", "setting": "lymphopenia", "result": "not active"}]}, {"smiles": "CCCCCCCCc1ccc2c(c1)CC[C@H]([C@](C)(N)COP(=O)(O)O)C2", "note": "[(2S, 2’S)-6]", "values": [{"measurement": "EC50 S1P3", "setting": "human S1P3", "result": "no activity"}, {"measurement": "S1P1/S1P3 selectivity", "setting": "hS1P1 [1]; Gi assay", "result": "great S1P1/S1P3 selectivity"}, {"measurement": "EC50 S1P1", "setting": "hS1P1 [1]", "result": "significantly less active"}, {"measurement": "EC50 S1P1", "setting": "hS1P1 [2]", "result": "not active"}]}, {"smiles": "CCCCCCCCc1ccc2c(c1)CC[C@@H](C(N)(CO)CO)C2", "note": "[(2’R)-3]", "values": [{"measurement": "duration of sustained lymphopenia", "setting": "lymphopenia; 2 mg/kg dose", "result": 72, "unit": "h"}]}, {"smiles": "CCCCCCCCc1ccc(CC[C@@](N)(CO)COP(=O)(O)O)cc1", "note": "[(R)-FTY720-P, reference compound]", "values": [{"measurement": "EC50 S1P3", "setting": "human S1P3", "result": "not active"}, {"measurement": "EC50 S1P1", "setting": "hS1P1 [2]", "result": "not active"}]}]}
